Assay results reported in ChEMBL document CHEMBL4610093, “Bioreductively Activatable Prodrug Conjugates of Combretastatin A-1 and Combretastatin A-4 as Anticancer Agents Targeted toward Tumor-Associated Hypoxia” (J Nat Prod, 2020).

Experiments:
[1] = test system: A549; assay: Cytotoxicity against human A549 cells incubated for 52 hrs in oxic condition by sulforhodamine B assay; assay type: functional; conditions: A549, 52 h
In short: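 Normoxic arm: A549 cells at 6000 cells/well, 2 h attachment. Serial dilutions from DMSO stocks, top final concentration 50 µg/mL, in duplicate. Drug exposure 4 h under 95% air/5% CO2, then 48 h aerobic culture. Cytotoxicity read by SRB.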

[2] = Stability of the compound in pH 7.4 potassium phosphate buffer assessed as compound hydrolysis after 48 hrs; assay type: physicochemical; conditions: read-out: Drug degradation
[3] = test system: A549; assay: Cytotoxicity against human A549 cells incubated for 4 hrs in anoxic condition followed by oxic exposure for 48 hrs by sulforhodamine B assay; assay type: functional
In short: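 Anoxic arm: A549 cells handled in an anaerobic chamber (≤10 ppm O2) with medium and plates preconditioned ≥48 h. 6000 cells/well, 2 h attachment. Serial dilutions from DMSO stocks, top final concentration 50 µg/mL, in duplicate. 4 h anaerobic drug exposure, then 48 h aerobic, then SRB readout.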

[4] = Inhibition of bovine brain tubulin polymerisation preincubated for 15 mins followed by GTP addition and measured for 20 mins by turbidimetry based spectrophotometric method; parameters: species or system Bos taurus
In short: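 Bovine brain tubulin at 1.0 mg/mL (10 µM) in 0.8 M monosodium glutamate (pH 6.6) with 4% DMSO and compound. Preincubated 15 min at 30 °C, chilled, then 0.4 mM GTP added. Temperature jumped from 0 to 30 °C; turbidity at 350 nm followed for 20 min. IC50 is the concentration halving extent of assembly.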

[5] = test system: A549; assay: Ratio of GI50 for human A549 cells in oxic condition to GI50 for anoxic condition; assay type: functional
In short: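 A549 cells at 6000 cells/well. Drug exposure 4 h either anaerobic (≤10 ppm O2, preconditioned medium and plates) or under 95% air/5% CO2, then 48 h aerobic. SRB cytotoxicity read in duplicate, top final concentration 50 µg/mL. Ratio taken as oxic over anoxic value.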

[6] = target: T1, Tubulin (Homo sapiens) (UniProt P68371+Q9H4B7+P0DPH7+P68366+Q13509+Q71U36+P04350+Q3ZCM7+P07437+P68363+Q9BQE3+Q6PEY2+Q13885+Q9BVA1+Q9BUF5); assay: Inhibition of [3H]colchicine binding to tubulin (unknown origin) at 5 uM incubated for 10 mins by scintillation counting relative to control; assay type: protein-complex assay
In short: (§1)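 Purified tubulin at 1.0 µM with 5.0 µM [3H]colchicine, in 1.0 M monosodium glutamate (pH 6.6), 0.5 mg/mL BSA, 0.1 M glucose-1-phosphate, 1.0 mM MgCl2, 1.0 mM GTP and 5% DMSO. Incubated 10 min at 37 °C, then filter-bound radioactivity counted. Percent inhibition taken against no-inhibitor controls, corrected for filter binding without tubulin.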

[7] = target: T2, NADPH-cytochrome P450 oxidoreductase (Rattus norvegicus, UniProt P00388); assay: Substrate activity at rat NADPH-cytochrome P450 oxidoreductase expressed in supersomes assessed as compound cleavage after 90 mins in anaerobic condition by HPLC analysis; conditions: read-out: Drug degradation
T2 sequence (P00388 whole entry): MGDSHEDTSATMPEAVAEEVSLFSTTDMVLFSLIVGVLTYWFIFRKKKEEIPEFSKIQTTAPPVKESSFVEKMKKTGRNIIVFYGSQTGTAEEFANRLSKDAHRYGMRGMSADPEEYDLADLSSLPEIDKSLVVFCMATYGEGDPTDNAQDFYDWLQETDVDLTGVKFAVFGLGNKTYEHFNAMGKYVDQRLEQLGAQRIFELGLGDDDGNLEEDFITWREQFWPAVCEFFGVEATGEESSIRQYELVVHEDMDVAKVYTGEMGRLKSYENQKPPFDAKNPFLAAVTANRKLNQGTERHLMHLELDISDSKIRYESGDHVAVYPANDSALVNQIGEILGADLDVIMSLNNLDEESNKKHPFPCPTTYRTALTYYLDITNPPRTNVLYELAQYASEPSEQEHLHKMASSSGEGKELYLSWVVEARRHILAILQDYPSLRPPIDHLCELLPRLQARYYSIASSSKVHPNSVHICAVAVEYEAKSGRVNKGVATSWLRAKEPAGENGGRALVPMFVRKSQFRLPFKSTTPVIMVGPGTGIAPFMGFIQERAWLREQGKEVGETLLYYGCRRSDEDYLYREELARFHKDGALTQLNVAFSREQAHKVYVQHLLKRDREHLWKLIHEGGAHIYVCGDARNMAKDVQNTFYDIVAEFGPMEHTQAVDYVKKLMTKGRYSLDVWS
In short: (§2)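 Rat POR supersomes (0.006 U) with 0.8 mM NADPH, acting on compound diluted from 10 mM DMSO stock into 200 mM potassium phosphate pH 7.4 with 0.1% Triton X-100 and 400 µM protocatechuic acid. Made anaerobic by N2 evacuation/sparging plus 0.08 U protocatechuate dioxygenase. Incubated at 37 °C, quenched with acetonitrile, quantified by HPLC against standard curves; no-POR controls.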

[8] = target: T1, Tubulin (Homo sapiens); assay: Inhibition of [3H]colchicine binding to tubulin (unknown origin) at 1 uM incubated for 10 mins by scintillation counting relative to control; assay type: protein-complex assay; in short: as §1
[9] = test system: 4T1; assay: Induction in necrosis in tumor of BALB/C mouse implanted with mouse 4T1 cells harboring firefly luciferase reporter gene at 120 mg/kg, ip measured after 72 to 96 hrs by hematoxylin and eosin staining based assay (reference value: 46%); assay type: functional
[10] = test system: 4T1; assay: Induction of vascular damage in mouse 4T1 cells harboring firefly luciferase reporter gene implanted BALB/C mouse assessed as reduction in light emission at 120 mg/kg, ip measured up to 72 hrs by Bioluminescence imaging analysis; assay type: functional; parameters: scale not given: the % may be the effect or the level left
In short: (§3)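 Orthotopic 4T1-luc mammary fat pad tumours (10–12 mm) in female BALB/c mice. Single IP dose of 120 mg/kg in saline given right after baseline imaging. Dynamic BLI over about 20 min after subcutaneous D-luciferin (120 mg/kg), repeated with fresh luciferin at 4, 24 and 48 h. Signal compared by area under the light emission curve.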

[11] = test system: 4T1; assay: Induction of vascular damage in mouse 4T1 cells harboring firefly luciferase reporter gene implanted BALB/C mouse assessed as reduction in light emission at 120 mg/kg, ip measured after 4 hrs by Bioluminescence imaging analysis; assay type: functional; parameters: scale not given: the % may be the effect or the level left; in short: as §3
[12] = Stability of the compound in pH 7.4 potassium phosphate buffer assessed as spontaneous compound hydrolysis measured for 150 mins; assay type: physicochemical; conditions: pH 7.4, 2.5 h
[13] = Stability of the compound in pH 7.4 potassium phosphate buffer assessed as compound hydrolysis after 24 to 48 hrs; assay type: physicochemical
[14] = target: T2, NADPH-cytochrome P450 oxidoreductase; assay: Substrate activity at rat NADPH-cytochrome P450 oxidoreductase expressed in supersomes assessed as compound cleavage after 24 hrs in anaerobic condition by HPLC analysis; conditions: read-out: Activity; in short: as §2
[15] = Solubility of the compound in buffered saline; assay type: physicochemical; conditions: buffer
[16] = Solubility of the compound in DMSO; assay type: physicochemical
[17] = Solubility of the compound in water; assay type: physicochemical; conditions: buffer
[18] = test system: 4T1; assay: Induction in necrosis in tumor of BALB/C mouse implanted with mouse 4T1 cells harboring firefly luciferase reporter gene at 180 mg/kg, ip measured after 72 to 96 hrs by hematoxylin and eosin staining based assay (reference value: 46%); assay type: functional

SMILES | GI50 [1] [nM] | degraded at 48 h [2] [%] | GI50 [3] [nM] | IC50 [4] [nM] | RatioGI50 [5] | inhibition [6] [%] | metabolised at 1.5 h [7] [%] | further results
COc1cc(/C=C\c2ccc(OC)c(OCc3ccc([N+](=O)[O-])s3)c2O)cc(OC)c1OC | 320 | 0 | 690 | 4300 | 0.46 | 58 | 17.9 | 
COc1ccc(/C=C\c2cc(OC)c(OC)c(OC)c2)c(OC(C)c2ccc([N+](=O)[O-])s2)c1O (centres undefined) | 180 | 0.5 | 260 | 840 | 0.69 | 90 | 5.6 | inhibition [8]: 34%
COc1cc(/C=C\c2ccc(OC)c(OC(C)c3ccc([N+](=O)[O-])s3)c2OS(=O)(=O)c2ccc(C)cc2)cc(OC)c1OC (centres undefined) | 4600 | 0.84 | 3300 | > 20000 | 1.4 |  | 13.5 | 
COc1ccc(/C=C\c2cc(OC)c(OC)c(OC)c2)c(OCc2ccc([N+](=O)[O-])s2)c1O | 170 | 0 | 280 | 1700 | 0.61 | 92 | 14.2 | inhibition [8]: 53%
Nc1n[n+]([O-])c2ccccc2[n+]1[O-] [TIRAPAZAMINE] | 63000 |  | 6800 |  | 9.2 |  |  | 
COc1ccc(/C=C\c2cc(OC)c(OC)c(OC)c2)c(OS(=O)(=O)c2ccc(C)cc2)c1O | 65 |  | 190 | 840 |  | 84 |  | inhibition [8]: 50%
COc1ccc(/C=C\c2cc(OC)c(OC)c(OC)c2)cc1OP(=O)([O-])[O-].[Na+].[Na+] [FOSBRETABULIN DISODIUM] |  |  |  |  |  |  |  | Activity [9]: 70%; Activity [10]: >90%; Activity [11]: >99%
COc1cc(/C=C\c2ccc(OC)c(OC(C)(C)c3ccc([N+](=O)[O-])s3)c2OC(C)C)cc(OC)c1OC | 1500 | 4.03 | 490 | 9500 | 3.1 |  | 7.6 | 
COc1cc(/C=C\c2ccc(OC)c3c2OC(c2ccc([N+](=O)[O-])s2)O3)cc(OC)c1OC (centres undefined) | 46 |  | 33 | 1700 | 1.4 | 25 |  | 
COc1cc(/C=C\c2ccc(OC)c(OC(C)c3ccc([N+](=O)[O-])s3)c2O)cc(OC)c1OC (centres undefined) | 310 | 0 | 51 | 6200 | 6.1 | 72 | 25.5 | 
COc1ccc(/C=C\c2cc(OC)c(OC)c(OC)c2)c(OC(C)(C)c2ccc([N+](=O)[O-])s2)c1O | 6000 |  | 480 | 1300 | 12.5 | 43 | 100 | Stability [12]: Stable; Stability [13]: Unstable
COc1ccc(/C=C\c2cc(OC)c(OC)c(OC)c2)c(OC(C)C)c1O | 63 |  | 46 | 820 |  | 94 |  | inhibition [8]: 72%
COc1cc(/C=C\c2ccc(OC)c3c2OC(C)(c2ccc([N+](=O)[O-])s2)O3)cc(OC)c1OC (centres undefined) | 550 |  | 720 | > 20000 | 0.76 |  |  | 
COc1cc(/C=C\c2ccc(OC)c(OC(C)c3ccc([N+](=O)[O-])s3)c2OC(C)C)cc(OC)c1OC (centres undefined) | 2900 | 0.69 | 1200 | > 20000 | 2.4 |  | 3.8 | 
COc1ccc(/C=C\c2cc(OC)c(OC)c(OC)c2)cc1OC(C)(C)c1ccc([N+](=O)[O-])s1 | 2200 | 0.69 | 53 | > 20000 | 41.5 | 33 | 25.4 | metabolised at 24 h [14]: 100%; solubility [15]: Insoluble; solubility [16]: Soluble; solubility [17]: Insoluble; Activity [18]: 47 - 55%
COc1cc(/C=C\c2ccc(OC)c(OCc3ccc([N+](=O)[O-])s3)c2OS(=O)(=O)c2ccc(C)cc2)cc(OC)c1OC | 440 | 0.25 | 520 | > 20000 | 0.85 |  |  | 
O=[N+]([O-])c1nccn1CC(O)CNCCBr (centres undefined) | > 89000 |  | 24000 |  |  |  |  | 
COc1ccc(/C=C\c2cc(OC)c(OC)c(OC)c2)cc1OCc1ccc([N+](=O)[O-])s1 | 110 | 0.35 | 32 | > 20000 | 3.4 | 26 | 2.7 | 
COc1ccc(/C=C\c2cc(OC)c(OC)c(OC)c2)c(O)c1O [COMBRETASTATIN A-1] | 1200 |  | 820 |  |  | 99.6 |  | 
COc1ccc(/C=C\c2cc(OC)c(OC)c(OC)c2)cc1O [COMBRETASTATIN A4] | 4.7 |  | 6.1 |  |  |  |  | 
COc1cc(/C=C\c2ccc(OC)c(OCc3ccc([N+](=O)[O-])s3)c2OC(C)C)cc(OC)c1OC | 1900 | 1.59 | 300 | 12000 | 6.3 |  | 1.1 | 
COc1ccc(/C=C\c2cc(OC)c(OC)c(OC)c2)cc1OC(C)c1ccc([N+](=O)[O-])s1 (centres undefined) | 150 |  | 38 | > 20000 | 4 | 15 | 4.1 | 
